Our source for the IC50 and Activity values is ChEMBL document CHEMBL4196247, “Coumarinolignoids and Taraxerane Triterpenoids from Sapium discolor and Their Inhibitory Potential on Microglial Nitric Oxide Production” (J Nat Prod, 2018).

Each structure is given as a SMILES string.

In data set [1] the test system is BV-2. Description: Antineuroinflammatory activity in mouse BV2 cells assessed as inhibition of LPS-induced nitric oxide production measured after 24 hrs by Griess assay. As to conditions: BV-2, 24 h. Format: functional, cell-based. The method, boiled down: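 BV-2 microglia; minocycline served as the positive control, and IC50 values were reported.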
On the technique in general: Nitrite, measured by Griess reagent, commonly stands in for NO production.

In data set [2] the test system is BV-2. Description: Cytotoxicity against mouse BV2 cells assessed as reduction in cell viability at 1 to 100 uM after 24 hrs by MTT assay. It is filed as cell-based. As to conditions: bv-2, 24 h. The method, boiled down: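 BV-2 viability was read by MTT at 1, 10, 30 and 100 μM in parallel with the NO-release test, to exclude NO drops caused by lost viability.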
For orientation: Tetrazolium dyes change colour on reduction, which living cells bring about.

On to `COc1cc(/C=C/C(=O)O[C@H]2CC(=O)[C@]3(C)[C@H]4CC[C@]5(C)C(=CC[C@@]6(C(=O)O)CCC(C)(C)C[C@H]65)[C@]4(C)CC[C@H]3C2(C)C)ccc1O`, for which the IC50 with BV-2 [1] was 15.3 µM. Moreover, the Activity result in the data set on BV-2 [2] is “Non-Toxic”.
`CC1(COC(=O)/C=C/c2ccc(O)cc2)CC[C@]2(C(=O)O)CC=C3[C@]4(C)CC[C@H]5C(C)(C)C(=O)C=C[C@]5(C)[C@H]4CC[C@@]3(C)[C@@H]2C1` (stereo not given in full): the IC50 with BV-2 [1] was 2.7 µM. Also, the Activity result in the data set on BV-2 [2] is “Non-Toxic”.
For `CC1(C)CC[C@]2(C(=O)O)CC=C3[C@]4(C)CC[C@H]5C(C)(C)[C@@H](O)CC(=O)[C@]5(C)[C@H]4CC[C@@]3(C)[C@@H]2C1` the same measures were more than 50 µM and “Non-Toxic”.
On the same counts, the results for `CC(=O)O[C@H]1C[C@H](O)[C@]2(C)[C@H]3CC[C@]4(C)C(=CC[C@@]5(C(=O)O)CCC(C)(C)C[C@H]54)[C@]3(C)CC[C@H]2C1(C)C` are more than 50 µM and “Non-Toxic”.
For `O=c1ccc2cc3c(cc2o1)O[C@H](c1ccc(O)c(O)c1)[C@@H](CO)O3` the same measures were 13.8 µM and “Non-Toxic”.
As to `CC1(C)CC[C@]2(C(=O)O)CC=C3[C@]4(C)CC[C@H]5C(C)(C)[C@@H](OC(=O)/C=C/c6ccc(O)cc6)CC(=O)[C@]5(C)[C@H]4CC[C@@]3(C)[C@@H]2C1`, in the data set with BV-2 [1], the IC50 turned out to be 14 µM. Moreover, in the data set with BV-2 [2], the Activity result is on record as “Non-Toxic”.
For `CC1(C)CC[C@]2(C(=O)O)CC=C3[C@]4(C)CC[C@H]5C(C)(C)C(=O)CC[C@]5(C)[C@H]4CC[C@@]3(C)[C@@H]2C1` the same measures were more than 50 µM and “Non-Toxic”.
On the same counts, the results for `O=c1ccc2cc3c(cc2o1)O[C@H](CO)[C@@H](c1ccc(O)c(O)c1)O3` are 5.8 µM and “Non-Toxic”.
With `O=c1ccc2cc3c(cc2o1)O[C@@H](c1ccc(O)c(O)c1)[C@H](CO)O3`, in the data set with BV-2 [1], the IC50 was determined as 7.2 µM. Besides, in the data set with BV-2 [2], the Activity entry is on record as “Non-Toxic”.
For `CC1(C)CC[C@]2(C(=O)O)CC=C3[C@]4(C)CC[C@H]5C(C)(C)[C@@H](OC(=O)/C=C/c6ccc(O)cc6)C[C@H](O)[C@]5(C)[C@H]4CC[C@@]3(C)[C@@H]2C1` the same measures were 46.5 µM and “Non-Toxic”.
For `COc1c2c(cc3ccc(=O)oc13)O[C@@H](c1ccc(O)c(O)c1)[C@H](CO)O2` the same measures were 4.2 µM and “Non-Toxic”.
Turning to `O=c1ccc2cc3c(cc2o1)O[C@@H](CO)[C@H](c1ccc(O)c(O)c1)O3`, the IC50 in the data set with BV-2 [1] is more than 50 µM. In the data set with BV-2 [2], the Activity result was “Non-Toxic”.
On the same counts, the results for `COc1c2c(cc3ccc(=O)oc13)O[C@H](c1ccc(O)c(O)c1)[C@@H](CO)O2` are 11.8 µM and “Non-Toxic”.
On the same counts, the results for `CC1(COC(=O)/C=C\c2ccc(O)cc2)CC[C@]2(C(=O)O)CC=C3[C@]4(C)CC[C@H]5C(C)(C)C(=O)C=C[C@]5(C)[C@H]4CC[C@@]3(C)[C@@H]2C1` (stereo not given in full) are 1.7 µM and “Non-Toxic”.
`CC(=O)O[C@H]1CC(=O)[C@]2(C)[C@H]3CC[C@]4(C)C(=CC[C@@]5(C(=O)O)CCC(C)(C)C[C@H]54)[C@]3(C)CC[C@H]2C1(C)C`: the IC50 in the data set on BV-2 [1] is more than 50 µM. The Activity result in the data set with BV-2 [2] was “Non-Toxic”.
As to `CC(=O)O[C@H]1CC[C@]2(C)[C@H]3CC[C@]4(C)C(=CC[C@@]5(C(=O)O)CCC(C)(C)C[C@H]54)[C@]3(C)CC[C@H]2C1(C)C` [ACETYL ALEURITOLIC ACID], the IC50 in the data set on BV-2 [1] was more than 50 µM. In addition, the Activity result in the data set on BV-2 [2] is reported as “Non-Toxic”.
For `CC1(C)CC[C@]2(C(=O)O)CC=C3[C@]4(C)CC[C@H]5C(C)(C)[C@@H](O)CC[C@]5(C)[C@H]4CC[C@@]3(C)[C@@H]2C1` [ALEURITOLIC ACID] the same measures were more than 50 µM and “Non-Toxic”.
Regarding `CN(C)c1ccc(O)c2c1C[C@H]1C[C@H]3[C@H](N(C)C)C(O)=C(C(N)=O)C(=O)[C@@]3(O)C(O)=C1C2=O` [MINOCYCLINE], in the data set on BV-2 [1], the IC50 came to 4.9 µM.

A word on the IC50: it is the concentration that inhibits the measured activity by half.
